Experimental data reported in ChEMBL document CHEMBL4819012, “Discovery of novel 2-aryl-3-sulfonamido-pyridines (HoAns) as microtubule polymerization inhibitors with potent antitumor activities” (Eur J Med Chem, 2021).
pIC50: −log10 of the molar value. Values belong to the compound of their own block, whether it stands above or below them. Activity calls are given as the source filed them. The calls are words filed in the database; no cut-off is given here.

What was measured:
[1] = test system: RKO; assay: Induction of apoptosis in human RKO cells assessed as increase in ROS levels at 0.5 uM measured after 24 hrs by DCFH-DA staining based flow cytometry method relative to control; assay type: functional
Method in brief: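 Cells at 5×10^5 per well exposed to 0.25 or 0.5 µM for 24 h, then loaded with 5 µM DCFH-DA in serum-free medium 30 min at 37 °C; washed, harvested, read by flow cytometry (ex 488/em 525 nm). ROS given as ratio of treated to control; at least three experiments.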

[2] = test system: SW-620; assay: Induction of apoptosis in human SW-620 cells assessed as necrotic cells at 1 uM measured after 24 hrs by PI/Annexin V staining based flow cytometry assay (reference value: 0.03%); assay type: functional
[3] = test system: SW-620; assay: Induction of apoptosis in human SW-620 cells assessed as late apoptotic cells at 1 uM measured after 24 hrs by PI/Annexin V staining based flow cytometry assay (reference value: 3.66%); assay type: functional
[4] = test system: SW-620; assay: Induction of cell cycle arrest in human SW-620 cells assessed as accumulation of cells in S phase at 1 uM measured after 24 hrs by PI staining based flow cytometry method (reference value: 46.12%); assay type: functional
[5] = test system: HUVEC; assay: Cytotoxicity against human HUVEC cells assessed as inhibition of cell proliferation measured after 24 hrs by MTS assay; assay type: cell-based
Method in brief: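 HUVECs exposed to graded concentrations for 24 h; viability read by MTS assay; IC50 reported as mean ± SD.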

[6] = test system: SW-620; assay: Antiproliferative activity against human SW-620 cells assessed as cell viability measured after 72 hrs by MTS method; assay type: functional, cell-based; settings: SW-620, 72 h
Method in brief: (§1)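 Log-phase cells plated at 5×10^3–6×10^3 per well for 24 h, then given graded compound concentrations in fresh medium for 72 h, five replicate wells. Medium replaced with medium containing 10% MTS, 30 min or more at 37 °C in dark; OD 490 nm read. IC50 by nonlinear regression; mean ± SD of at least three experiments.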

[7] = test system: RKO; assay: Induction of apoptosis in human RKO cells assessed as early apoptotic cells at 1 uM measured after 24 hrs by PI/Annexin V staining based flow cytometry assay (reference value: 2.58%); assay type: functional
[8] = test system: RKO; assay: Induction of cell cycle arrest in human RKO cells assessed as accumulation of cells in S phase at 1 uM measured after 24 hrs by PI staining based flow cytometry method (reference value: 49.66%); assay type: functional
[9] = test system: SGC-7901; assay: Antiproliferative activity against human SGC-7901 cells assessed as cell viability measured after 72 hrs by MTS method; assay type: functional, cell-based; settings: SGC-7901, 72 h; method in brief: as §1
[10] = test system: PLC-PRF-5; assay: Antiproliferative activity against human PLC-PRF-5 cells assessed as cell viability measured after 72 hrs by MTS method; assay type: functional, cell-based; settings: PLC-PRF-5, 72 h; method in brief: as §1
[11] = test system: RKO; assay: Induction of apoptosis in human RKO cells assessed as increase in Bax expression at 0.5 to 1 uM measured after 24 hrs by western blot assay; assay type: functional, cell-based; settings: dose 0.5-1 µM
Method in brief: (§2)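 RKO or SW620 cells at 4×10^5–5×10^5 per well treated with 0.5 and 1 µM for 24 h; lysed in SDS loading buffer, boiled, SDS-PAGE, PVDF transfer; probed with anti-Bax or anti-cleaved PARP (1:1000) overnight at 4 °C, HRP secondary, ECL detection; β-actin control.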

[12] = Toxicity against Athymic nude mouse xenografted with SW-620 cells assessed as changes in body weight at 25 mg/kg per two days, po measured after 20 days; assay type: organism-based; settings: in vivo, 480 h, time 20 day
Method in brief: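 Nude mice given 5×10^6 SW620 cells s.c. into the right armpit; at ~100 mm³ randomized (n = 6). Dosed orally at 25 mg/kg every 2 days in DMSO:corn oil 1:9 (100 μL) for 20 days; vehicle controls dosed on the same schedule. Body weight recorded every 2 days.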

[13] = test system: PANC-1; assay: Induction of cell cycle arrest in human PANC-1 cells assessed as accumulation of cells in G1 phase at 1 uM measured after 24 hrs by PI staining based flow cytometry method (reference value: 31.35%); assay type: functional
[14] = test system: PANC-1; assay: Induction of cell cycle arrest in human PANC-1 cells assessed as accumulation of cells in S phase at 1 uM measured after 24 hrs by PI staining based flow cytometry method (reference value: 65%); assay type: functional
[15] = test system: RKO; assay: Antiproliferative activity against human RKO cells assessed as cell viability measured after 72 hrs by MTS method; assay type: functional, cell-based; method in brief: as §1
[16] = test system: SW-620; assay: Induction of apoptosis in human SW-620 cells assessed as viable cells at 1 uM measured after 24 hrs by PI/Annexin V staining based flow cytometry assay (reference value: 93.89%); assay type: functional; settings: read-out: Activity
[17] = test system: SW-620; assay: Induction of apoptosis in human SW-620 cells assessed as increase in cleaved PARP levels at 0.5 to 1 uM measured after 24 hrs by western blot assay; assay type: functional, cell-based; settings: dose 0.5-1 µM; method in brief: as §2
[18] = test system: RKO; assay: Induction of cell cycle arrest in human RKO cells assessed as accumulation of cells in G2 phase at 1 uM measured after 24 hrs by PI staining based flow cytometry method (reference value: 10.79%); assay type: functional
[19] = test system: RKO; assay: Antiproliferative activity against human RKO cells assessed as inhibition of cell proliferation measured after 24 hrs by crystal violet staining based colony-formation assay; assay type: functional; settings: dose 0.125-1 µM
Method in brief: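 RKO or SW620 cells plated at 1000 cells/well overnight, exposed to 0.125–1 µM for 24 h, then grown 10 days in fresh medium. Colonies fixed in methanol 15 min, stained with 0.1% crystal violet 30 min, photographed; colonies of more than 50 cells counted.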

[20] = test system: RKO; assay: Induction of cell cycle arrest in human RKO cells assessed as accumulation of cells in G1 phase at 0.5 uM measured after 24 hrs by PI staining based flow cytometry method (reference value: 39.54%); assay type: functional
[21] = test system: RKO; assay: Induction of cell cycle arrest in human RKO cells assessed as reduction in Cyclin B1 expression at 0.5 to 1 uM measured after 24 hrs by western blot assay; assay type: functional, cell-based; settings: dose 0.5-1 µM
Method in brief: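 RKO or SW620 cells (4×10^5–5×10^5 per well) exposed to 0.5 or 1 μM or DMSO for 24 h. Lysed in SDS loading buffer, boiled, run on 8–15% SDS-PAGE and moved to PVDF. Blocked in 5% milk, probed overnight at 4 °C with anti-Cdc2 or anti-cyclin B1 (1:1000), β-actin as reference. HRP secondary and ECL detection. Done at least three times.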

[22] = test system: SW-620; assay: Induction of apoptosis in human SW-620 cells assessed as viable cells at 0.5 uM measured after 24 hrs by PI/Annexin V staining based flow cytometry assay (reference value: 93.89%); assay type: functional; settings: read-out: Activity
[23] = test system: SW-620; assay: Induction of apoptosis in human SW-620 cells assessed as necrotic cells at 0.5 uM measured after 24 hrs by PI/Annexin V staining based flow cytometry assay (reference value: 0.03%); assay type: functional
[24] = test system: RKO; assay: Induction of apoptosis in human RKO cells assessed as necrotic cells at 0.5 uM measured after 24 hrs by PI/Annexin V staining based flow cytometry assay (reference value: 0.01%); assay type: functional
[25] = test system: RKO; assay: Induction of cell cycle arrest in human RKO cells assessed as accumulation of cells in S phase at 0.5 uM measured after 24 hrs by PI staining based flow cytometry method (reference value: 49.66%); assay type: functional

pIC50 [6]: 5.55
pIC50 [9]: 6.13
Structure (SMILES): COc1ccc(S(=O)(=O)Nc2cccnc2Nc2ccc(O)cc2)cc1 [ABT-751]
fold change (FC) [1]: 2
Activity [2]: 0.07%
Activity [3]: 4.322%
Activity [4]: 44.45%
pIC50 [5]: 5.04
Activity [7]: 10.16%
Activity [8]: 46.23%
pIC50 [10]: 6.10
Activity [11]: Active
Activity [12]: Non-Toxic
Activity [13]: 31.44%
Activity [14]: 33.13%
pIC50 [15]: 6.20
viability at 1 µM [16]: 85.6%
Activity [17]: Active
Activity [18]: 52.8%

pIC50 [6]: 6.17
pIC50 [9]: 6.21
Structure (SMILES): COc1ccc(S(=O)(=O)Nc2cccnc2-c2ccc(C#N)c(F)c2)cc1
fold change (FC) [1]: 1.5
Activity [19]: Dose-Dependent Effect
Activity [2]: 0.09%
Activity [3]: 4.26%
Activity [4]: 15.67%
pIC50 [5]: 5.05
Activity [7]: 36.65%
Activity [8]: 43.49%
Activity [20]: 36.95%
Activity [21]: Active
viability at 0.5 µM [22]: 90.2%
Activity [11]: Active
Activity [12]: Non-Toxic
Activity [13]: 2.04%
Activity [14]: 40.54%
pIC50 [15]: 6.77
Activity [23]: 0.06%
viability at 1 µM [16]: 87.3%
Activity [17]: Active
Activity [24]: 0.03%
Activity [18]: 47.76%
Activity [25]: 46.37%
